Measurements as given in ChEMBL document CHEMBL1137132, “The synthesis and SAR of 2-arylsulfanyl-phenyl piperazinyl acetic acids as glyT-1 inhibitors” (Bioorg Med Chem Lett, 2004).

Tests used:
[1] = biological target: T1, Sodium- and chloride-dependent glycine transporter 1 (Homo sapiens, UniProt P48067); assay: Inhibition of uptake of [3H]-glycine into cells transfected with human GlyT-1b transporter
T1 sequence (P48067 whole entry): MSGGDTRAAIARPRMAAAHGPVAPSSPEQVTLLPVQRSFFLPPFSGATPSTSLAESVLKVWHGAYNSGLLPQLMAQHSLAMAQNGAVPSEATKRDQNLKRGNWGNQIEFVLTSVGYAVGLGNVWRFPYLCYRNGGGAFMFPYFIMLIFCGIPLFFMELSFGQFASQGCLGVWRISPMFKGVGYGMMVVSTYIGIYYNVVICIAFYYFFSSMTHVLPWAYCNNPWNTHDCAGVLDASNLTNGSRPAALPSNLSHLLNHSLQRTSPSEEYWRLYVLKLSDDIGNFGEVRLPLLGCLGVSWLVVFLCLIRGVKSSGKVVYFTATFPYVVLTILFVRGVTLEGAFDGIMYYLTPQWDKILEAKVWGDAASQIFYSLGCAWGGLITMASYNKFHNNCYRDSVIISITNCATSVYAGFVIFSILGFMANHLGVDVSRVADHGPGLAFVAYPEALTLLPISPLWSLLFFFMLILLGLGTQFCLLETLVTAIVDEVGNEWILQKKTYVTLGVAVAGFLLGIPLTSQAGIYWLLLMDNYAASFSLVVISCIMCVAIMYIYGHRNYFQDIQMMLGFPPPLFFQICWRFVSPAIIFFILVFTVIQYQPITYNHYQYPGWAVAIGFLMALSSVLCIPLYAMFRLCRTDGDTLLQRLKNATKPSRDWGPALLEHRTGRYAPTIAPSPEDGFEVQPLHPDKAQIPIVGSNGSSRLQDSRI

Rattus norvegicus = assay: Compound tested for increase in levels of glycine in the ventral hippocampus at a dose of 4.6 mg/kg after 60 min of s.c. administration; format: functional
Outline: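 In vivo microdialysis in freely moving rats, ventral hippocampus. Compound given subcutaneously. Extracellular glycine measured, with mean basal pre-injection values normalised to 100%; n is the number of animals.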

[2] = Half-life in rat; format: ADME; settings: in vivo
[3] = Oral bioavailability in rat; format: ADME, organism-based; settings: in vivo
Outline: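 Rat pharmacokinetics, oral dosing as a solution.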

[4] = Plasma clearance in rat; format: ADME, organism-based

SMILES | IC50 [1] [nM] | other results
COc1ccc(Sc2ccccc2N2C[C@H](C)N(CC(=O)O)C[C@H]2C)cc1 | 53000 | 
COc1ccc(Sc2ccccc2N2CC(C)N(CC(=O)O)CC2C)cc1 (stereo not drawn) | 580 | 
COc1ccc(Sc2ccc(Cl)cc2N2CC(C)N(CC(=O)O)CC2C)cc1 (stereo not drawn) | 1700 | 
COc1ccc(Sc2ccccc2N2C[C@@H](C)N(CC(=O)O)C[C@H]2C)cc1 | 16000 | 
COc1ccc(Sc2ccccc2N2CCN(CC(=O)O)C(C)C2)cc1 (stereo not drawn) | 1700 | 
COc1ccc(Sc2ccc(Cl)cc2N2CCN(CC(=O)O)[C@@H](C)C2)cc1 | 1400 | 
Cc1ccc(Sc2ccccc2N2CC(C)N(CC(=O)O)CC2C)cc1 (stereo not drawn) | 550 | 
COc1ccc(Sc2ccc(Cl)cc2N2CCN(CC(=O)O)C(C)C2)cc1 (stereo not drawn) | 290 | 
CC1CN(c2ccccc2Sc2ccc(O)cc2)C(C)CN1CC(=O)O (stereo not drawn) | 3600 | 
CC1CN(c2ccccc2Sc2ccc(Cl)cc2)C(C)CN1CC(=O)O (stereo not drawn) | 360 | 
COc1ccc(Sc2ccc(OC)cc2N2CC(C)N(CC(=O)O)CC2C)cc1 (stereo not drawn) | > 50000 | 
COc1ccc(Sc2ccccc2N2CCN(CC(=O)O)C(C)(C)C2)cc1 | 1500 | 
COc1ccc(Sc2ccccc2N2CCN(CC(=O)O)CC2)cc1 | > 10000 | 
CC1CN(c2ccccc2Sc2ccc(-c3ccccc3)cc2)C(C)CN1CC(=O)O (stereo not drawn) | > 10000 | 
CC(=O)Nc1ccc(Sc2ccccc2N2CC(C)N(CC(=O)O)CC2C)cc1 (stereo not drawn) | 22000 | 
COc1ccc(Sc2ccccc2N2C[C@@H](C)N(CC(=O)O)C[C@@H]2C)cc1 | 160 | 
CN(CC[C@@H](Oc1ccc(C(F)(F)F)cc1)c1ccccc1)CC(=O)O | 320 | 
COc1ccc(Sc2ccc(C)cc2N2CCN(CC(=O)O)C(C)C2)cc1 (stereo not drawn) | 1600 | 
COc1ccc(Sc2ccc(OC)cc2N2CCN(CC(=O)O)C(C)C2)cc1 (stereo not drawn) | 4600 | 
CC1CN(c2ccccc2Sc2ccccc2)C(C)CN1CC(=O)O (stereo not drawn) | 2900 | 
COc1ccc(Sc2ccccc2N2CCN(CC(=O)O)CC2C)cc1 (stereo not drawn) | > 10000 | 
COc1ccc(Sc2ccc(Cl)cc2N2CCN(CC(=O)O)[C@H](C)C2)cc1 | 150 | Increase (Rattus norvegicus): 140%; half-life [2]: 240 min; bioavailability [3]: 100%; clearance [4]: 6.67 mL/min/kg
COc1ccc(Sc2ccccc2N2C[C@H](C)N(CC(=O)O)C[C@@H]2C)cc1 | 18000 | 
CC1CN(c2ccccc2Sc2ccc(F)cc2)C(C)CN1CC(=O)O (stereo not drawn) | 1900 | 
